Screening results: PubChem, several laboratories
CXCR6 block – CXCR6 receptor inhibitors, primary screen, cell-based, beta-arrestin, luminescence, CHO-K1 PathHunter, 1536-well; inhibition, % at 20 µM; C-X-C chemokine receptor type 6 (Homo sapiens), O00574; 360,000 compounds, 0.36% hits; in the data active = inhibition above about 34%, passing the limit was not always enough;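 also: antagonist mode with CXCL16 agonist at 10 nM final; 0% = 10 nM CXCL16 with DMSO and 100% = unstimulated wells without agonist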
EBI2 antag – EBI2 receptor antagonists, beta-arrestin recruitment, primary screen, cell-based, luminescence, 7a,25-OHC stimulation, uHTS; G-protein coupled receptor 183 (Homo sapiens), P32249; 7a,25-OHC stimulated; inhibition, % at 5 µM; 360,000 compounds, 0.81% hits; AID 651636, 2012; in the data active = inhibition above about 38%;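 also: enzyme fragment complementation signal reports receptor beta-arrestin coupling in cells; 0% = agonist plus DMSO wells and 100% = wells without agonist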
m5-HT2A agonist – mouse Htr2a agonists via beta-arrestin recruitment, primary screen, cell-based, luminescence; 5-hydroxytryptamine receptor 2A (Mus musculus), P35363; CHO-K1 mHTR2A beta-arrestin complementation; percent of 30 µM serotonin response; activation, % at 7.6 µM; 360,000 compounds, 0.66% hits; AID 624169, 2012;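 active = activation above a run cutoff, the mean activation of all tested compounds plus 3 SD, cut at about 14% in these data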;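 also: 0% = plate median of compound wells and 100% = 30 µM serotonin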
Target sequence (P35363 whole entry, looked up): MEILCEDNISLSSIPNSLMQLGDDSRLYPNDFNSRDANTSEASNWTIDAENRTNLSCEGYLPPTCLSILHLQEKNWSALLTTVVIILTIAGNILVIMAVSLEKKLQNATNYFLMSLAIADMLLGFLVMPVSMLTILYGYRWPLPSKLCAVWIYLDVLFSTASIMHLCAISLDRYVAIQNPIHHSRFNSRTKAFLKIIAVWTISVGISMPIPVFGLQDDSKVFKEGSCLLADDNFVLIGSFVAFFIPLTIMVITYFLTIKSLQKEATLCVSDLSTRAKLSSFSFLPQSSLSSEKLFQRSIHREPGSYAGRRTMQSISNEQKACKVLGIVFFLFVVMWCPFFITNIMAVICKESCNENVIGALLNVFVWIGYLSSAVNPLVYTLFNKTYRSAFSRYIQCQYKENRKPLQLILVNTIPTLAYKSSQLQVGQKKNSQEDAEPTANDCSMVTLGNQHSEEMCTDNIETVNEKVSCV
APJ antag – antagonists of human apelin receptor APJ, primary screen, CHO-K1 cells, beta-arrestin complementation, luminescence; AID 2521, 2010; inhibition, % at 20 µM; 330,000 compounds, 0.32% hits;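 active = inhibition above about 40% at 20 µM, limit read from the data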;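 also: cells challenged with 10 nM apelin-13 agonist together with compound; plate controls were apelin-13 plus DMSO wells for no effect and DMSO wells lacking apelin-13 for full effect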
APJ agonist – agonists of human apelin receptor APJ, primary screen, CHO-K1 cells, PathHunter beta-arrestin, luminescence | 330,000 compounds, 0.11% hits | 0% DMSO wells, 100% apelin | P35414 | activation, % at 20 µM;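 active = activation more than six SD over the plate average, tested at 20 µM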;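 also: 0% = DMSO alone and 100% = apelin-13 at 10 nM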
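Incubation: overnight seeding, 90 min compound at 25 °C, 1 h detection; test system: PathHunter CHO-K1 APJ (AGTRL-1) beta-arrestin reporter cells; amount: 1000 cells/well; doses: one dose, 20 µM compound, 1% DMSO; measured by: beta-gal luminescence; measure: agonist-driven arrestin binding to APJ; benchmarks: negative DMSO alone, positive Apelin-13 at 10 nM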
CCR6 antagonist – CCR6 receptor antagonists, primary screen, cell-based, CHO-K1, luminescence, beta-arrestin, uHTS. C-C chemokine receptor type 6 (Homo sapiens), P51684. CHO-K1 CCR6 PathHunter beta-arrestin, CCL20-stimulated. inhibition, % at 20 µM. 340,000 compounds, 0.49% hits. AID 493098, 2011;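 active = compounds whose inhibition of the agonist-driven luminescence signal at 20 µM reaches about 50%, limit read from the data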;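 also: cells stimulated with CCL20 at 14 nM final; plate controls were DMSO with CCL20 for no effect and DMSO without agonist for full effect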
An asterisk follows results filed as active; x = not tested or not shown. This is a sample that favours compounds with a hit; in the whole collection about 2.1% have one here.

SMILES	CXCR6 block	EBI2 antag	m5-HT2A agonist	APJ antag	APJ agonist	CCR6 antagonist
O=C(CN1CCCCC1)Nc1ccc(S(=O)(=O)c2ccc(NC(=O)CN3CCCCC3)cc2)cc1	0	0	-2	x	x	6
CCC(CC)C(=O)N(C)c1c(C)nc2c(OCc3ccc(OC(F)F)cc3)cccn12	-1	-2	2	x	x	x
CN(C)CC(CCC(CN(C)C)C(=O)c1ccccc1)C(=O)c1ccccc1 (stereo not drawn)	76*	47*	-8	x	x	98*
O=C(Cn1cnc2ccccc2c1=O)NCC(=O)N1CCN(Cc2ccc3c(c2)OCO3)CC1	-2	0	2	10	5	18
COC(=O)CCCn1cc(CN2CC(N3CCCCC3)CS2(=O)=O)nn1 (stereo not drawn)	-6	-5	-3	x	x	x
CC1CN(C(=O)COC(=O)c2cccc(S(=O)(=O)N3CCc4ccccc43)c2)CC(C)O1 (stereo not drawn)	5	6	-2	0	0	0
N#CC1=CC2CN(Cc3ccccc3)C1C1C(=O)N(c3ccccc3)C(=O)C21 (stereo not drawn)	-7	-3	-2	x	x	6
O=C1C2C(C(=O)N1/N=C/c1cc(Br)cc([N+](=O)[O-])c1O)C1C=CC2C12CC2 (stereo not drawn)	24	1	0	36	-3	52*
C=CC(=O)N1C/C(=C/c2ccccc2)C(=O)/C(=C\c2ccccc2)C1	38*	39	4	x	x	64*
O=C1c2c(-c3ccc(Br)cc3)noc2CCN1Cc1cn(-c2ccccc2)nn1	x	-1	-2	x	x	x
COc1ccc(NC(=O)c2cc(C3CCCCN3S(=O)(=O)c3ccc(C#N)cc3)on2)c(C)c1 (stereo not drawn)	5	-1	-2	x	x	x
O=[N+]([O-])c1ccc(NN=Cc2cccc([N+](=O)[O-])c2)cc1	-2	-13	-3	x	x	14
Cc1ccc(S(=O)(=O)Oc2ccccc2/C=N/Nc2ccc(C(=O)O)cc2)cc1	-4	2	2	10	-7	11
COc1ccccc1C(=O)NCCC(=O)NCC(C)(C)N1CCOCC1	6	-15	17*	26	3	0
Cc1nn(CC(=O)c2cccc(Cl)c2)c(C)c1[N+](=O)[O-]	4	3	-2	-27	0	-6
COc1cc(/C=N/NC(=O)C(Cc2c[nH]c3ccccc23)NC(=O)OCC(C)C)cc([N+](=O)[O-])c1O (stereo not drawn)	14	2	0	44*	-3	32
CC(NNC(=S)N1CCN(c2ccccn2)CC1)c1nccc2ccccc12 (stereo not drawn)	26	1	2	x	x	64*
O=Nc1c(-c2c(O)[nH]c3cc(Br)ccc23)[nH]c2ccccc12	61*	26	-5	36	-2	75*
CS(=O)(=O)c1ccc(Cl)c(NC(=O)COC(=O)COc2ccc3c(c2)CCC3)c1	-6	-10	7	-3	1	-8
CCC(=O)N1CCCC(C)(C(=O)Nc2ccc(OC)c(F)c2)C1 (stereo not drawn)	0	-3	-2	x	x	x
OCC1OC(n2cnc3c(N4CCCCC4)ncnc32)C(O)C1O (stereo not drawn)	-11	-13	1	x	x	0
C=CCN1C(=O)c2ccc(C(=O)N(CC)CC(=O)Nc3ccc(OC)cc3)cc2C1=O	8	5	5	1	3	7
COC(=O)[C@]12CCCCC=C1N(Cc1ccc(Cl)cc1Cl)C(=O)[C@H](CC(=O)NCc1cccs1)C2	14	17	11	x	x	x
O=[N+]([O-])c1cc(Cl)cc(/C=N/n2cnnc2)c1O	32*	12	-3	4	1	36
O=C1C=CC(=O)N1CCCCCCN1C(=O)C=CC1=O	x	x	x	x	x	104*
SMILES	CXCR6 block	EBI2 antag	m5-HT2A agonist	APJ antag	APJ agonist	CCR6 antagonist
COc1cccc(NC(=O)N2CCN(c3cccc(C)c3C)CC2)c1	5	78*	-5	-12	0	12
CCOc1ccc(NCC(=O)c2ccc(C)cc2)cc1	51*	-6	6	6	-2	68*
COc1ccccc1C(=O)N/C(N)=N/c1nc2ccccc2o1	26	27	5	19	-9	75*
CC(C)(C)S(=O)N1Cc2cc(C(=O)NCC(F)(F)F)nc(-c3cccc(-c4cccc(F)c4)c3)c2[C@@H]1CCO (stereo partly drawn)	1	21	5	x	x	x
COc1ccccc1OCC(=O)N1CCN(c2ccccc2OC)CC1	-1	0	-3	5	1	1
Cc1nc2ccccn2c1C(=O)/C=C/c1cccc([N+](=O)[O-])c1	3	42*	-2	24	0	7
O=C1N=c2ccccc2=C1c1sc(Nc2ccc(O)cc2)nc1O	50*	4	-6	x	x	57*
CCOC(=O)N1CCN(S(=O)(=O)c2ccc(C(=O)NNc3nc4cc(C)cc(C)c4s3)cc2)CC1	-8	-5	23*	7	-1	4
CN1C(=CC=C2C=C(I)C(=O)C(I)=C2)C(C)(C)c2ccccc21	45*	16	3	x	x	73*
CS(=O)(=O)N(CC(=O)N1CCN(c2ccccc2)CC1)c1cc(C(F)(F)F)ccc1Cl	1	46*	-1	8	-6	7
CSc1ccccc1C(=O)OCC(=O)NC1CC1	0	-2	5	x	x	x
O=C1C(Cl)=C(NC(=O)c2ccccc2)C(=O)C(Cl)=C1NC(=O)c1ccccc1	88*	32	3	-37	1	x
O=c1ccc(N=Nc2ccccc2)ccc1O	29	-5	10	x	x	66*
C=CCc1cccc(CNn2cnnc2)c1O	62*	-5	-2	16	-4	20
S=C(N/N=C/c1ccc2c(c1)OCO2)NC1CC2CCC1C2 (stereo not drawn)	3	31	4	10	0	19
Cc1n[nH]c(=O)c2c(NC(=O)CSc3nncn3C(C)C)oc(C)c12	-7	12	1	15	-3	-2
COc1ccc(C(=O)COC(=O)c2cccnc2Cl)c(OC)c1	-10	10	0	4	-5	12
